From ChEMBL document CHEMBL5390262, “Further Studies on the Highly Active Des-C-Ring and Aromatic-D-Ring Analogues of 1α,25-Dihydroxyvitamin D3 (Calcitriol): Refinement of the Side Chain” (J Med Chem, 2023)
The source made the active and inactive calls. The calls are words filed in the database; no cut-off is given here.

Assays:
Vitamin D3 receptor = molecular target: T1, Vitamin D3 receptor (Homo sapiens, UniProt P11473); assay: Binding affinity to full length human VDR by Competitive binding assay
T1 sequence (P11473 whole entry): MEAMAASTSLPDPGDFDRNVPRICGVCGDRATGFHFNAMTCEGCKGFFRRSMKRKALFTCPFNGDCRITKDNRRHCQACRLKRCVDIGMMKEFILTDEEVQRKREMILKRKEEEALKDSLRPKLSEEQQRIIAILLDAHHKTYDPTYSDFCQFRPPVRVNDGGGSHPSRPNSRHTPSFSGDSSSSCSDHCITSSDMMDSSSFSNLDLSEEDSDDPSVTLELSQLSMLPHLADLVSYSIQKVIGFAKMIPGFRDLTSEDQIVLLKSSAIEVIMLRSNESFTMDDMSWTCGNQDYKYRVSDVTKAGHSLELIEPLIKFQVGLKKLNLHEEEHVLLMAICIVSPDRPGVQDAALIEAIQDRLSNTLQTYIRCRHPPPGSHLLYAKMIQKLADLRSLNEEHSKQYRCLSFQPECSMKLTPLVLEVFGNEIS

Mus musculus = assay: Effect on hypercalcemic activity in Swiss CD-1 mouse assessed as increase in serum calcium level at 0.3 microg/kg,ip using sesame oil as vehicle for 21 days on every other day by QuantiChom calcium assay; assay type: functional; settings: dose 0.3 µg/kg, time 21.0 day
How it was run: (§1)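 Groups of 5 male Swiss CD-1 mice given 0.3 μg/kg i.p. every other day for 21 days in sesame oil vehicle; sesame oil alone as control. Body weight recorded at day 21. Serum calcium measured at end of test by colorimetric calcium assay kit. Mean ± SD, n=5.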

[1] = Toxicity in Swiss CD-1 mouse assessed as body weight change at 0.3 microg/kg,ip using sesame oil as vehicle for 21 days on every other day; settings: in vivo, 0.0003 mg/kg, 504 h, dose 0.3 µg/kg, time 21 day; how it was run: as §1
HaCaT = assay: Induction of human HaCaT cells differentiation assessed as increase in formation of compact epithelioid islands at 0.1 microM incubated for 48 hrs by phase-contrast microscopy; assay type: functional, cell-based
How it was run: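 HaCaT keratinocytes in charcoal-treated FCS medium treated 24 h after plating with compound at 10^-7 M in ethanol for 48 h. Ethanol-treated controls. Differentiation judged by phase-contrast microscopy, e.g. compact epithelioid island formation.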

MCF7 = assay: Upregulation of Cadherin-1 protein expression in human MCF7 cells at 0.1 uM incubated for 48 hrs by Western blot analysis; assay type: functional, cell-based
How it was run: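 MCF-7 cells in charcoal-stripped FCS medium treated with compound at 10^-7 M (ethanol vehicle) for 48 h. E-cadherin protein detected by Western blot with GAPDH as loading control; bands quantified by densitometry.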

MDA-MB-231 [2] = assay: Antiproliferative activity against human MDA-MB-231 cells assessed as decrease in cell proliferation at 0.1 uM incubated for 48 hrs by MTT assay; assay type: functional, cell-based
How it was run: (§2)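 MDA-MB-231 cells seeded at 2 x 10^5 cells/well in medium with charcoal-treated FCS, then treated 24 h later with compound at 10^-7 M (ethanol vehicle) for 48 h, alone or together with cisplatin 25 μM. Read by MTT, DMSO solubilization, absorbance at 570 nm. Expressed as percent inhibition of proliferation relative to ethanol control normalized to 100%.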

MDA-MB-231 [3] = assay: Antiproliferative activity against human MDA-MB-231 cells assessed as decrease in cell proliferation at 0.1 uM incubated for 48 hrs in presence of cisplatin by MTT assay; assay type: functional, cell-based; how it was run: as §2
MDA-MB-231 [4] = assay: Antiproliferative activity against human MDA-MB-231 cells cultured as 3D spheroids assessed as decrease in cell growth by measuring the sphere diameter at 0.1 uM incubated for 6 days by Phase-contrast microscopy; assay type: functional, cell-based; settings: time 6.0 day
How it was run: (§3)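 3D culture: single-cell suspension of MDA-MB-231 (5x10^3 cells/100 μL) grown 4 days on a cell-repellent surface. Then treated 6 days with compound at 10^-7 M, given every other day, with or without cisplatin 25 μM. Ethanol control. Sphere growth quantified as relative units; mean ± SD.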

MDA-MB-231 [5] = assay: Antiproliferative activity against human MDA-MB-231 cells cultured as 3D spheroids assessed as decrease in cell growth by measuring the sphere diameter at 0.1 uM incubated for 6 days in presence of cisplatin by Phase-contrast microscopy; assay type: functional, cell-based; settings: time 6.0 day; how it was run: as §3

## C=C1/C(=C\C=C(/C)c2cccc(CCC#CCC(O)(C(F)(F)F)C(F)(F)F)c2)C[C@@H](O)C[C@@H]1O
Vitamin D3 receptor
  IC50: 45.7 nM
Mus musculus
  Activity: inactive
[1]
  Activity: Non-Toxic
HaCaT
  Activity: Active
MCF7
  Activity: Active
MDA-MB-231 [2]
  Activity: Active
MDA-MB-231 [3]
  Activity: Active
MDA-MB-231 [4]
  Activity: inactive
MDA-MB-231 [5]
  Activity: Active

## C=C1/C(=C\C=C(/CC)c2cccc(CCC#CCC(O)(C(F)(F)F)C(F)(F)F)c2)C[C@@H](O)C[C@@H]1O
Vitamin D3 receptor
  IC50: 4.64 nM
Mus musculus
  Activity: inactive
[1]
  Activity: Non-Toxic
HaCaT
  Activity: Active
MCF7
  Activity: Active
MDA-MB-231 [2]
  Activity: Active
MDA-MB-231 [3]
  Activity: Active
MDA-MB-231 [4]
  Activity: inactive
MDA-MB-231 [5]
  Activity: Active

## C=C1/C(=C\C=C2/CCC[C@]3(C)[C@@H]([C@H](C)CCCC(C)(C)O)CC[C@@H]23)C[C@@H](O)C[C@@H]1O [CALCITRIOL]
Mus musculus
  Activity: Active
[1]
  Activity: Toxic
HaCaT
  Activity: Active
MCF7
  Activity: Active
MDA-MB-231 [2]
  Activity: Active
MDA-MB-231 [3]
  Activity: Active
MDA-MB-231 [4]
  Activity: inactive
MDA-MB-231 [5]
  Activity: Active

## C=C1/C(=C\C=C(/CC)c2cccc(CCC#CCC(C)(C)O)c2)C[C@@H](O)C[C@@H]1O
Vitamin D3 receptor
  IC50: 7.47 nM
Mus musculus
  Activity: inactive
[1]
  Activity: Non-Toxic
HaCaT
  Activity: Active
MCF7
  Activity: Active
MDA-MB-231 [2]
  Activity: Active
MDA-MB-231 [3]
  Activity: Active
MDA-MB-231 [4]
  Activity: inactive
MDA-MB-231 [5]
  Activity: Active

## C=C1/C(=C\C=C(/CC)c2cccc(CCCCCC(O)(C(F)(F)F)C(F)(F)F)c2)C[C@@H](O)C[C@@H]1O
Vitamin D3 receptor
  IC50: 2.91 nM
Mus musculus
  Activity: inactive
[1]
  Activity: Non-Toxic
HaCaT
  Activity: Active
MCF7
  Activity: Active
MDA-MB-231 [2]
  Activity: Active
MDA-MB-231 [3]
  Activity: Active
MDA-MB-231 [4]
  Activity: inactive
MDA-MB-231 [5]
  Activity: Active
